Measured values reported in BindingDB's records for doi:10.1021/jm0010217 (Menarini Ricerche, 2000).
Bridge positions count the residues as written; N and C are the ends. Square brackets hold non-standard residues; d marks the D form. Peptide text beside a SMILES is read from it. * marks the point of attachment. NH(β-GlcNAc) = CC(=O)N[C@@H]1[C@@H](O)[C@H](O)[C@@H](CO)O[C@H]1N*; Dap = NC[C@H](N)C(=O)O

Experiments:
Substance-K receptor [1] = target: T1, Substance-K receptor (Homo sapiens, UniProt P21452); assay: (§1) Compound was evaluated for Kd value against [3H]-SR- 48968 on the Tyr206Ala mutated human NK-2 receptor
T1 sequence (P21452 whole entry): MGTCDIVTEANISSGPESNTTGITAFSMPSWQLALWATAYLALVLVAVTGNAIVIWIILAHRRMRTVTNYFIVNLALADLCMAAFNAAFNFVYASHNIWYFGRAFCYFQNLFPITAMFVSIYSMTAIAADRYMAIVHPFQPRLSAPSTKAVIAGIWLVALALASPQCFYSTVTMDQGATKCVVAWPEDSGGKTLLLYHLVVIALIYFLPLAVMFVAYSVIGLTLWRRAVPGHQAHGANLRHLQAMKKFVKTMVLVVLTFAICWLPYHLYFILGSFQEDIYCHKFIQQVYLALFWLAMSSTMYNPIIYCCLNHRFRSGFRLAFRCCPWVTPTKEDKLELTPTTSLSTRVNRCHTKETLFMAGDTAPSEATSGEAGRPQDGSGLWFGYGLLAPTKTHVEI

Substance-K receptor [2] = target: T2, Substance-K receptor (Homo sapiens, UniProt P21452, Y266F); assay: Compound was evaluated for Kd value against [125I]NKA on the Tyr266Phe mutated human NK-2 receptor
T2 sequence (P21452 whole entry): T1 sequence (P21452 whole entry)

Substance-K receptor [3] = target: T1, Substance-K receptor; assay: Compound was evaluated for Kd value against [3H]-SR- 48968 on the Wild-type tachykinin receptor 2
Substance-K receptor [4] = target: T3, Substance-K receptor (Homo sapiens, UniProt P21452, Y206F); assay: Compound was evaluated for Kd value against [125I]-NKA on the Tyr206Phe mutated human NK-2 receptor
T3 sequence (P21452 whole entry): T1 sequence (P21452 whole entry)

Substance-K receptor [5] = target: T1, Substance-K receptor; assay: Compound was evaluated for Kd value against [125I]NKA on the Wild-type tachykinin receptor 2
Substance-K receptor [6] = target: T2, Substance-K receptor; assay: Compound was evaluated for Kd value against [3H]-SR- 48968 on the Tyr266Phe mutated human NK-2 receptor
Substance-K receptor [7] = target: T4, Substance-K receptor (Homo sapiens, UniProt P21452, F270A); assay: Compound was evaluated for Kd value against [3H]-SR- 48968 on the Phe270Ala mutated human NK-2 receptor
T4 sequence (P21452 whole entry): T1 sequence (P21452 whole entry)

Substance-K receptor [8] = target: T3, Substance-K receptor; assay: Compound was evaluated for Kd value against [3H]-SR- 48968 on the Tyr206Phe mutated human NK-2 receptor
Substance-K receptor [9] = target: T5, Substance-K receptor (Homo sapiens, UniProt P21452, Y206A); assay: as §1
T5 sequence (P21452 whole entry): T1 sequence (P21452 whole entry)

Substance-K receptor [10] = target: T3, Substance-K receptor; assay: Compound was evaluated for Kd value against [125I]NKA on the Tyr206Phe mutated human NK-2 receptor
Summary of the method: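 Human NK-2 receptor carrying the point mutation, transfected into CHO cells. Radioligand binding with [125I]NKA.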

Compound	Kd (Substance-K receptor [1])	Kd (Substance-K receptor [2])	Kd (Substance-K receptor [3])	Kd (Substance-K receptor [4])	Kd (Substance-K receptor [5])	Kd (Substance-K receptor [6])	Kd (Substance-K receptor [7])	Kd (Substance-K receptor [8])	Kd (Substance-K receptor [9])	Kd (Substance-K receptor [10])
CC(=O)N[C@@H]1[C@@H](O)[C@H](O)[C@@H](CO)O[C@H]1NC(=O)C[C@@H]1NC(=O)[C@H](CC(C)C)NC(=O)[C@@H]2CNC(=O)C[C@H](NC1=O)C(=O)N[C@@H](Cc1c[nH]c3ccccc13)C(=O)N[C@@H](Cc1ccccc1)C(=O)N2 (cyclo(D(NH(β-GlcNAc))DWF[Dap]L); lactam 2-5)	> 1 µM	0.026 µM	0.0044 µM	0.0031 µM	0.0021 µM	0.048 µM	0.291 µM	0.0019 µM		
O=C1CCC(=O)N[C@@H](Cc2c[nH]c3ccccc23)C(=O)N[C@@H](Cc2ccccc2)C(=O)N[C@H](Cc2ccccc2)CN1 [MEN-11558]		0.034 µM	0.01 µM		0.0027 µM	0.048 µM	0.208 µM	0.0013 µM	1.96 µM	0.0036 µM
